# Data taken from PubChem BioAssay.
# Active and inactive are the calls of the source.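 The calls were made as follows, unless noted: active = potentiation averaged over duplicate wells exceeding buffer-only control mean by more than 3 SD; inactive = the rest.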
# Tests used:
# [1] = thallium flux activation in parental CHO cells, counter-screen for KCNQ1 potentiator project (AID 493006;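 active = duplicate-averaged activation above buffer control mean plus 5 SD of those controls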;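 as to activation: fluorescence ratio of max minus min over baseline after K+ and Tl+ depolarization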); conditions: parental CHO-K1 cells, FluxOR thallium flux, at 10 µM; stronger effect = higher value
# How it was run: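 Assay system: parental CHO-K1 cells lacking KCNQ1, loaded with FluxOR thallium dye; timing: dye 90 min RT, compound 20 min RT; signal: kinetic thallium-flux fluorescence; repeats: duplicate wells per compound, percent values averaged; benchmarks: buffer and R-L3 controls; reagent: Potassium/thallium depolarization pulse; read-out: fluorescence change ratio scaled 0% buffer, 100% R-L3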
# [2] = molecular target: Potassium voltage-gated channel subfamily KQT member 1 (Homo sapiens) (UniProt P51787); assay: KCNQ1 potassium channel potentiators, confirmation, FluxOR thallium flux, CHO cells, duplicates (AID 493007); conditions: KCNQ1 cell line, FluxOR thallium flux fluorescence, at 10 µM; stronger effect = higher value, % of reference activator effect, buffer zero;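 as to outcome: cells depolarized by a potassium plus thallium sulfate stimulus after compound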
# How it was run: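 material = CHO cells stably expressing the KCNQ1 potassium channel | repeats = duplicate wells per compound | measure = percent activation between buffer and R-L3 responses | signal = FluxOR thallium-flux fluorescence, kinetic read | schedule = FluxOR dye loading 90 min, compound exposure 20 min, room temperature | control set = buffer and R-L3 controls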
# [3] = molecular target: Potassium voltage-gated channel subfamily KQT member 2 (Rattus norvegicus) (UniProt O88943); assay: rat KCNQ2 channel potentiation, selectivity assay for KCNQ1 potentiator project, KCNQ2-CHO-K1 cells (AID 493009;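 active = mean duplicate potentiation above the buffer control mean plus 5 SD of buffer wells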;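 also: assay conditions were tuned for KCNQ1 rather than KCNQ2 modulators; signal is max minus min fluorescence divided by baseline after thallium stimulus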); conditions: FluxOR thallium flux fluorescence, at 10 µM; stronger effect = higher value, scaled: buffer 0, activator control 100
# [4] = molecular target: Potassium voltage-gated channel subfamily KQT member 1 (Homo sapiens) (UniProt P51787); assay: KCNQ1 channel current potentiators, confirmation, orthogonal assay for KCNQ1 potentiator project, IonWorks patch clamp, KCNQ1-CHO cells (AID 493184;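 active = current rise at least 3 SD above the untreated control mean in each of two repeat wells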); conditions: automated patch clamp current, at 10 µM; stronger effect = higher value
# How it was run: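 Assay system – CHO cells carrying KCNQ1 · Medium – pH 7.4 external bath · Probe or stimulus – depolarizing pulse to +40 mV from -90 mV · Compound dosing – one dose, 10 µM final · Measured by – automated perforated-patch electrophysiology · Measure – % potentiation of steady-state current relative to pre-compound · Repeats – two replicates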
# Chain of Potassium voltage-gated channel subfamily KQT member 2 (Rattus norvegicus) (O88943 whole entry, looked up): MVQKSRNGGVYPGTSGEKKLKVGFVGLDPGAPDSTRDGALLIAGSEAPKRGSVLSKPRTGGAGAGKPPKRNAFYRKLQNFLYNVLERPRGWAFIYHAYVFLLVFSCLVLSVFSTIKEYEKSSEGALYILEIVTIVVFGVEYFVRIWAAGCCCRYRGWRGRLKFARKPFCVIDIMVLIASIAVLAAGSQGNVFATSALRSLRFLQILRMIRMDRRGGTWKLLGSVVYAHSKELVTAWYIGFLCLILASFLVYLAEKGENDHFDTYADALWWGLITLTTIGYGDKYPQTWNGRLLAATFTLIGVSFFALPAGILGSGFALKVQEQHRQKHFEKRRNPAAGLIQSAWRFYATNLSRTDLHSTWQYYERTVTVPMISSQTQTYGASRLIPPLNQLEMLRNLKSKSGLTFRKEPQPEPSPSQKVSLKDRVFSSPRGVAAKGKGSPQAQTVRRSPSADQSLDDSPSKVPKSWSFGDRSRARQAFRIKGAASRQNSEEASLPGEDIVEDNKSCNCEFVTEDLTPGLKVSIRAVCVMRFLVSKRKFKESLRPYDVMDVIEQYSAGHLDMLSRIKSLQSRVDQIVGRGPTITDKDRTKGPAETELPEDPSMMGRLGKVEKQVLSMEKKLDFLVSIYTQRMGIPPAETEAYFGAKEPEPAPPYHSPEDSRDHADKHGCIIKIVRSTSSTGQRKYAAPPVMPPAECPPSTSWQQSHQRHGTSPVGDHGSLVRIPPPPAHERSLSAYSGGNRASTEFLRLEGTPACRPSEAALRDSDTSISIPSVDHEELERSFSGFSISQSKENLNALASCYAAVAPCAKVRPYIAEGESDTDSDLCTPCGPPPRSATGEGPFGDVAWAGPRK
# Chain of Potassium voltage-gated channel subfamily KQT member 1 (Homo sapiens) (P51787 whole entry, looked up): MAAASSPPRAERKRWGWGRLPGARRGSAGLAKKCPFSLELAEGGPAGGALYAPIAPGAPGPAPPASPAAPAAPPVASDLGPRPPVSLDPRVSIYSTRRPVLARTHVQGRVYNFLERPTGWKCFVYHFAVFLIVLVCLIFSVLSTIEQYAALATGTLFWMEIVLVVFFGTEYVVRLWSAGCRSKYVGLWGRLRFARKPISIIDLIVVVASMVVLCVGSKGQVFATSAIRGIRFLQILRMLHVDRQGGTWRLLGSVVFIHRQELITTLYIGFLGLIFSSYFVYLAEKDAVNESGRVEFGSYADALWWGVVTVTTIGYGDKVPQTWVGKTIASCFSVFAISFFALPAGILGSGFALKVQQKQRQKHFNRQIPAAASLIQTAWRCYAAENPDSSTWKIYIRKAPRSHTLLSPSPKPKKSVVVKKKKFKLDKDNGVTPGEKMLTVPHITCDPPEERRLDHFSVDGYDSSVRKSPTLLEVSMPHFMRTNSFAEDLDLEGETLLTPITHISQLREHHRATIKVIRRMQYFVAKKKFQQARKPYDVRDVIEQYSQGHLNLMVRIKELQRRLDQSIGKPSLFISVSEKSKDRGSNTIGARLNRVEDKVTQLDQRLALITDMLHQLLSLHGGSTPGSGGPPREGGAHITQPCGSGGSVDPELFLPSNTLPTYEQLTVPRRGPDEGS
SMILES,outcome [1],outcome [2],outcome [3],outcome [4],activation [1],potentiation [2],potentiation [3]
COc1ccc(NC2=NC3(CCCCC3)N=C(N)N2)cc1,inactive,inactive,inactive,inactive,,,
O=C(N/N=C/c1ccccn1)c1cc(-c2ccc(Br)cc2)nc2ccccc12,,,,inactive,142% (active),51.5% (active),174% (active)
O=c1[nH]c(Nc2ccccc2)cc2cc(Br)ccc12,inactive,inactive,inactive,inactive,,,
O=C(c1ccc(Cl)cc1)c1c[nH]c(C(=O)C(Cl)(Cl)Cl)c1,inactive,inactive,inactive,inactive,,,
COc1ccc(C(=O)CSc2nnc(CNC(=O)c3ccc(OC)cc3)n2C)cc1,inactive,,inactive,inactive,,21% (active),
CCCCOC(=S)NC(=O)c1sc2ccccc2c1Cl,,,,inactive,448% (active),206% (active),365% (active)
CCCOC(=S)NC(=O)c1sc2ccccc2c1Cl,,,,inactive,294% (active),106% (active),274% (active)
Nc1nc(-c2ccccc2)c(N=Nc2ccccc2Cl)s1,,,,inactive,488% (active),168% (active),416% (active)
CCn1nnc2cc(C(=O)Nc3cc(S(C)(=O)=O)ccc3Cl)ccc21,inactive,inactive,inactive,inactive,,,
Cc1ccc(OCC(=O)NCCCNC(=O)c2ccncc2)cc1C,inactive,inactive,inactive,inactive,,,
O=c1ccc(-c2ccc(S(=O)(=O)Nc3ccccc3)o2)n[nH]1,inactive,inactive,inactive,inactive,,,
COc1ccc(C(=O)CC(=O)C(=O)Nc2ccc(C)c(Cl)c2)cc1,,,inactive,inactive,138% (active),26% (active),
O=C(COc1cccnc1[N+](=O)[O-])Nc1cccc(S(=O)(=O)N2CCCCC2)c1,inactive,inactive,inactive,inactive,,,
CN1C(=O)/C(=N\OC(=O)c2cccc3ccccc23)c2ccccc21,inactive,inactive,inactive,inactive,,,
CC(=O)N(C)c1ccc(NC(=O)Cc2cccc3ccccc23)cc1,inactive,inactive,inactive,inactive,,,
COc1ccc(C(=O)NC(=S)N(Cc2ccccc2)Cc2ccccc2)cc1,,,,inactive,385% (active),168% (active),436% (active)
CC(=O)NC1=C(NC2CCS(=O)(=O)C2)C(=O)c2ccccc2C1=O (stereo not given),inactive,inactive,inactive,inactive,,,
O=C(CN1C(=O)CNC1=O)Nc1cccc(C(F)(F)F)c1,inactive,inactive,inactive,inactive,,,
COc1cccc(OCC(=O)NNC(=O)C(=O)Nc2cccc(C)c2)c1,,,,inactive,188% (active),74.5% (active),224% (active)
Cc1sc2nc(C(C)C)nc(SCC(=O)NCc3ccco3)c2c1C,,,,inactive,276% (active),85.5% (active),280% (active)
N#Cc1ccc(-c2nc3cc(Cl)ccc3c(=O)n2O)cc1,,,,inactive,189% (active),29.5% (active),176% (active)
c1ccc2[nH]c(-c3ccc4c(c3)OCO4)nc2c1,inactive,inactive,inactive,inactive,,,
CCOc1ccc(NC(=O)C2CCN(S(=O)(=O)c3cccnc3)CC2)cc1,inactive,inactive,inactive,inactive,,,
CCN(c1ccccc1)S(=O)(=O)c1ccc(NC(=O)c2nc(S(C)(=O)=O)ncc2Cl)cc1,inactive,inactive,,inactive,,,156% (active)
COc1ccc2cc(CCNC(=O)C3CCCC3)c(=O)[nH]c2c1,inactive,inactive,inactive,inactive,,,
Cc1onc(-c2ccccc2Cl)c1C(=O)Nc1ccccc1O,inactive,inactive,inactive,inactive,,,
COCCCN=C1NN=C(c2cc(C)n(-c3ccccc3F)c2C)CS1,inactive,inactive,inactive,inactive,,,
O=c1c2cc(Br)ccc2nc(-c2ccccc2)n1O,,,,inactive,366% (active),63.5% (active),314% (active)
CC1Cc2ccccc2N1C(=S)NC(=O)C1(C)CC1(Cl)Cl (stereo not given),,,,inactive,236% (active),72.5% (active),267% (active)
C=CCCCN(Cc1ccccc1)S(=O)(=O)c1ccccc1Br,inactive,inactive,inactive,inactive,,,
